≈ marks a conversion by molar mass, not a printed value. Calls of active or inactive are those of the source. No cut-off for these calls is given here. Numbered stars: 1 amine (or outer) side, 2 acyl side, 3 side chain; on linkers, the order of the positions; unused ones are H or OH. Bridge positions count the residues as written; N and C are the ends. Square brackets hold non-standard residues; d marks the D form. Peptide text beside a SMILES is read from it. * marks the point of attachment. ξ: configuration not given here. X2 = CCCCCCCCCCCCC(C)C(CC(=O)[*:1])O[*:2]; X1 = CCCCCCCCCCCCC(C)(O)C(O)CC(=O)*; ξhSer = NC(CCO)C(=O)O
Columns and labels:
Staphylococcus aureus = test: Antimicrobial activity against Staphylococcus aureus MB2865 assessed as inhibition of microbial growth after 24 hrs; assay type: functional; details: MB2865, 24 h
[1] = tested on: Trichophyton mentagrophytes; test: Antifungal activity against Trichophyton mentagrophytes MF7004 assessed as inhibition of fungal growth after 96 hrs; assay type: functional; details: MF7004, 96 h
In short: (§1)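 Whole-cell growth assay with incubation of 24 h for most strains, 48 h for A. fumigatus and 96 h for T. mentagrophytes. MIC is the lowest concentration inhibiting visible growth. MIC80 is prominent growth inhibition, also called MEC for Aspergillus.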

Aspergillus fumigatus [2] = test: Antifungal activity against Aspergillus fumigatus MF5668 assessed as inhibition of fungal growth after 48 hrs in presence of 50% human serum; assay type: functional; details: MF5668, 48 h; in short: as §1
Aspergillus fumigatus [3] = test: Antifungal activity against Aspergillus fumigatus MF5668 assessed as inhibition of fungal growth after 48 hrs; assay type: functional; details: MF5668, 48 h
In short: (§2)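 Broth dilution against each fungal strain. Inoculum 10^5 CFU/mL, compound in 2-fold serial dilution in growth medium at 37 °C. MIC is the lowest concentration inhibiting visible growth; MIC80 (prominent inhibition, MEC for Aspergillus) also read. Incubation 24 h, except 48 h for A. fumigatus.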

Candida tropicalis = test: Antifungal activity against Candida tropicalis MY1012 assessed as inhibition of fungal growth after 24 hrs; assay type: functional; details: MY1012, 24 h; in short: as §2
Pichia kudriavzevii = test: Antifungal activity against Candida krusei ATCC 6258 assessed as inhibition of fungal growth after 24 hrs; assay type: functional; details: ATCC 6258, 24 h; in short: as §2
Clavispora lusitaniae = test: Antifungal activity against Candida lusitaniae MY1396 assessed as inhibition of fungal growth after 24 hrs; assay type: functional; details: MY1396, 24 h; in short: as §1
Candida parapsilosis = test: Antifungal activity against Candida parapsilosis ATCC 22019 assessed as inhibition of fungal growth after 24 hrs; assay type: functional; details: Lodderomyces parapsilosis, ATCC 22019, 24 h; in short: as §2
Nakaseomyces glabratus = test: Antifungal activity against Candida glabrata MY1381 assessed as inhibition of fungal growth after 24 hrs; assay type: functional; details: MY1381, 24 h; in short: as §2
Candida albicans [4] = test: Antifungal activity against Candida albicans MY1055 assessed as inhibition of fungal growth after 24 hrs in presence of 50% mouse serum; assay type: functional; details: MY1055, 24 h
Candida albicans [5] = test: Antifungal activity against Candida albicans MY1055 assessed as inhibition of fungal growth after 24 hrs; assay type: functional; details: MY1055, 24 h; in short: as §2
Candida albicans [6] = test: Induction of ATP release from cytoplasm of Candida albicans SC5314 at >MIC by Promega Bactiter Glo assay; assay type: functional, organism-based
In short: (§3)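 ATP leaking from fungal cells exposed to compound was measured by BacTiter Glo luminescence per manufacturer's instructions, in parallel with whole-cell growth inhibition across a concentration series. Release was referenced to basal ATP release in the assay and to total ATP release for each strain.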

Candida albicans [7] = test: Induction of ATP release from cytoplasm of Candida albicans isolate 2323 at >MIC by Promega Bactiter Glo assay; assay type: functional, organism-based; in short: as §3
Candida albicans [8] = test: Induction of ATP release from cytoplasm of Candida albicans isolate 2323 at 0.2 to 50 ug/ml by Promega Bactiter Glo assay; assay type: functional, organism-based
In short: (§4)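 Release of cytoplasmic ATP from whole C. albicans cells (strains 2323 and SC5314) exposed to compound, measured with the BacTiter Glo luminescence kit per manufacturer's instructions. Read alongside whole-cell growth inhibition in the same strains, and compared with basal ATP release and total releasable ATP for each strain.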

Candida albicans [9] = test: Induction of ATP release from cytoplasm of Candida albicans SC5314 at 0.2 to 50 ug/ml by Promega Bactiter Glo assay; assay type: functional, organism-based; in short: as §4
Candida albicans [10] = test: Antifungal activity against Candida albicans expressing DIP5 deletion mutant assessed as inhibition of fungal growth; assay type: functional, organism-based
Candida albicans [11] = test: Antifungal activity against Candida albicans expressing CRZ1 deletion mutant assessed as inhibition of fungal growth; assay type: functional, organism-based
Candida albicans [12] = test: Antifungal activity against Candida albicans expressing CMD1 deletion mutant assessed as inhibition of fungal growth; assay type: functional, organism-based
Candida albicans [13] = test: Antifungal activity against Candida albicans expressing RTA1+/- gene assessed as inhibition of fungal growth; assay type: functional, organism-based
Candida albicans [14] = test: Antifungal activity against Candida albicans expressing AUR+/- gene assessed as inhibition of fungal growth; assay type: functional, organism-based
Mus musculus [15] = test: Toxicity in DBA/2N mouse assessed as induction of lethality at 6.25 mg/kg, ip; assay type: organism-based; parameters: dose 6.25 mg/kg, route intraperitoneal; details: in vivo
Mus musculus [16] = test: Toxicity in DBA/2N mouse assessed as induction of lethality at >12.5 mg/kg, ip; assay type: organism-based; details: in vivo
Candida albicans [17] = test: Induction of ATP release from cytoplasm of Candida albicans isolate 2323 at 0.1 to 25 ug/ml by Promega Bactiter Glo assay; assay type: functional, organism-based; in short: as §4
Candida albicans [18] = test: Induction of ATP release from cytoplasm of Candida albicans SC5314 at 0.1 to 25 ug/ml by Promega Bactiter Glo assay; assay type: functional, organism-based; in short: as §4

Structure (SMILES)	MIC (Staphylococcus aureus)	MIC [1]	MIC (Aspergillus fumigatus [2])	MIC (Aspergillus fumigatus [3])	MIC (Candida tropicalis)	MIC (Pichia kudriavzevii)	MIC (Clavispora lusitaniae)	MIC (Candida parapsilosis)	MIC (Nakaseomyces glabratus)	MIC (Candida albicans [4])	MIC (Candida albicans [5])	Activity (Candida albicans [6])	Activity (Candida albicans [7])	growth inhibition (GI) (Candida albicans [10])	growth inhibition (GI) (Candida albicans [11])	growth inhibition (GI) (Candida albicans [12])	other results
CCCCCCCCCCCCC(C)(O)C(O)CC(=O)N[C@@H](CO)C(=O)N[C@@H](C)C(=O)N[C@@H](CC(=O)O)C(=O)N[C@@H](C)C(=O)N[C@@H](CO)C(=O)N[C@@H](CO)C(=O)N[C@H](C(=O)O)[C@@H](C)O (some centres undefined) (X1-SADASST-OH)	> 32 µg/mL	> 32 µg/mL	> 32 µg/mL	> 32 µg/mL	> 32 µg/mL	> 32 µg/mL	> 32 µg/mL	> 32 µg/mL	> 32 µg/mL	> 32 µg/mL	> 32 µg/mL	–	–	–	–	–	–
CC[C@H](C)C[C@H](C)CCCCCCCCC(=O)N[C@H]1C[C@@H](O)[C@@H](NCCN)NC(=O)[C@@H]2[C@@H](O)CCN2C(=O)[C@H]([C@H](O)CCN)NC(=O)[C@H]([C@H](O)[C@@H](O)c2ccc(O)cc2)NC(=O)[C@@H]2C[C@@H](O)CN2C(=O)[C@H]([C@@H](C)O)NC1=O [CASPOFUNGIN]	> 32 µg/mL	32 µg/mL (≈ 29.3 µM)	32 µg/mL	32 µg/mL (≈ 29.3 µM)	–	1 µg/mL (≈ 0.915 µM)	< 0.03 µg/mL	0.5 µg/mL (≈ 0.457 µM)	0.25 µg/mL (≈ 0.229 µM)	0.25 µg/mL	0.5 µg/mL (≈ 0.457 µM)	Active	Active	–	–	–	–
CCCCCCCCCCCC(C)(O)C1CC(=O)N[C@@H](CO)C(=O)N[C@H](C)C(=O)N[C@H](CC(=O)O)C(=O)N[C@@H](C)C(=O)N[C@H](CO)C(=O)N[C@H](CO)C(=O)N[C@H]([C@@H](C)O)C(=O)O1 (some centres undefined) [PHAEOFUNGIN]	> 32 µg/mL	4 µg/mL (≈ 4.49 µM)	> 32 µg/mL	16 µg/mL (≈ 18 µM)	> 32 µg/mL	> 32 µg/mL	32 µg/mL (≈ 36 µM)	> 32 µg/mL	> 32 µg/mL	> 32 µg/mL	32 µg/mL (≈ 36 µM)	–	–	inactive	inactive	inactive	Activity (Candida albicans [8]): Active; Activity (Candida albicans [9]): Active; growth inhibition (GI) (Candida albicans [13]): Active; growth inhibition (GI) (Candida albicans [14]): Active; Activity (Mus musculus [15]): Non-toxic; Activity (Mus musculus [16]): Dose-dependent effect; minimal effective concentration (Aspergillus fumigatus [3]; read-out: MEC): 8 µg/mL; MIC80 (Pichia kudriavzevii): 32 µg/mL (≈ 36 µM); MIC80 (Candida parapsilosis): 32 µg/mL (≈ 36 µM); MIC80 (Candida albicans [5]): 16 µg/mL (≈ 18 µM)
CCCCCCCCCCCCC(C)C1CC(=O)N[C@@H](C)C(=O)NC(CCO)C(=O)N[C@@H](CCC(=O)O)C(=O)NCC(=O)N[C@@H](CO)C(=O)N[C@H](CC(N)=O)C(=O)N[C@H]([C@H](C)O)C(=O)NC(CCO)C(=O)O1 (some centres undefined) (A[ξhSer]EGS[dN][dT][ξhSer]; linker N-C via X2)	–	–	–	–	–	–	–	–	–	–	–	–	–	inactive	Active	Active	Activity (Candida albicans [17]): inactive; Activity (Candida albicans [18]): inactive
C[C@@H]1[C@H](O)[C@@H](C)/C=C/C=C/C=C/C=C/C=C/C=C/C=C/[C@H](O[C@@H]2O[C@H](C)[C@@H](O)[C@H](N)[C@@H]2O)C[C@@H]2O[C@](O)(C[C@@H](O)C[C@@H](O)[C@H](O)CC[C@@H](O)C[C@@H](O)CC(=O)O[C@H]1C)C[C@H](O)[C@H]2C(=O)O	–	–	–	–	–	–	–	–	–	–	–	inactive	inactive	–	–	–	–
